The values that follow come from ChEMBL document CHEMBL1123139, “Antiandrogenic activity of a series of des-A-steroid derivatives” (1985).

Assay [1] deals with Cricetinae gen. sp. The assay can be described thus: Local activity of untreated flank organ in hamster; Expressed as weight (mg). The class given is functional. Put shortly: (§1)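 Male hamsters (100–110 g), castrated 7 days earlier, in groups of four. […] Test compound in 20 μL ethanol was applied daily to the right flank organ, and the contralateral organ received ethanol only. Animals were killed 24 h after the last treatment, and flank organs and prostate were weighed. Results are mean ± SEM.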

Assay [2] has as its system Cricetinae gen. sp. The assay can be described thus: (§2) Local subcutaneous administration (1 mg); Expressed as weight (mg). Type of assay: functional. The procedure, abridged: as §1
In assay [3] the test system is Cricetinae gen. sp. The description is as §2. The class given is functional. The procedure, abridged: as §1
This is another data set of the same source.

Assay [4] concerns Rattus norvegicus. In words: In vivo percent increase in rat prostate weight on subcutaneous administration of testosterone propionate along with compound at dose 5 mg/day; Expressed as percent inhibition of weight increase, mg. Type of assay: functional, Prostate gland. The procedure, abridged: (§3)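 Immature male rats (70 g), castrated 24 h earlier, in groups of five. […] Controls received vehicle only (sesame oil with 5% benzyl alcohol). Rats were killed 24 h after the last dose, and prostate and seminal vesicles were excised and weighed.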

Assay [5] relates to Rattus norvegicus. In words: In Vivo inhibition against increase in immature castrated rat seminal vesicles weight on subcutaneous administration of testosterone propionate at dose 5 mg/kg. Type of assay: functional.
The subject of assay [6] is Rattus norvegicus. The assay can be described thus: In vivo percent increase rat seminal vesicles weight on subcutaneous administration of testosterone propionate along with compound at dose 5 mg/day; Expressed as percent inhibition of weight increase, mg. The class given is functional. The procedure, abridged: as §3
Assay [7] has as its system Rattus norvegicus. The assay can be described thus: In vivo percent increase in rat prostate weight on subcutaneous administration of testosterone propionate along with compound at dose 1 mg/day; Expressed as percent inhibition of weight increase, mg. Type of assay: functional, Prostate gland.
The subject of assay [8] is Rattus norvegicus. The assay can be described thus: In vivo percent increase in rat seminal vesicles weight on subcutaneous administration of testosterone propionate along with compound at dose 1 mg/day; Expressed as percent inhibition of weight increase, mg. The class given is functional.
In assay [9] the test system is Cricetinae gen. sp. In words: (§4) Local subcutaneous administration (125 ug); Expressed as weight (mg). The class given is functional. The procedure, abridged: as §1
Assay [10] concerns Cricetinae gen. sp. The assay is described as §4. Type of assay: functional. The procedure, abridged: as §1
This is another data set of the same source.

Assay [11] deals with Cricetinae gen. sp. In words: (§5) Tocal subcutaneous administration (200 ug); Expressed as weight (mg). Type of assay: functional. Put shortly:
as §1

In assay [12] the test system is Cricetinae gen. sp. The assay can be described thus: (§6) Tocal subcutaneous administration (40 ug); Expressed as weight (mg). Type of assay: functional. Put shortly:
as §1

Assay [13] relates to Cricetinae gen. sp. The description is as §5. The class given is functional. The procedure, abridged:
as §1
This is another data set of the same source.

Assay [14] deals with Cricetinae gen. sp. In words: (§7) Local subcutaneous administration (200 ug); Expressed as weight (mg). The class given is functional. The procedure, abridged: as §1
For assay [15], the system named is Cricetinae gen. sp. The description is as §7. The class given is functional. Put shortly:
as §1
The source holds these as a separate data set.

In assay [16] the test system is Cricetinae gen. sp. In words: (§8) Tocal subcutaneous administration (1 mg); Expressed as weight (mg). The class given is functional. The procedure, abridged:
as §1

Assay [17] concerns Cricetinae gen. sp. The assay can be described thus: Tocal activity of untreated flank organ in hamster; Expressed as weight (mg). Type of assay: functional. The procedure, abridged:
as §1

Assay [18] has as its system Cricetinae gen. sp. The description is as §6. Type of assay: functional. Put shortly: as §1
This is another data set of the same source.

For assay [19], the system named is Cricetinae gen. sp. The description is as §8. The class given is functional. Put shortly:
as §1
This is another data set of the same source.

The structures appear in SMILES notation. Where “and” joins values, the source holds several entries; their conditions need not be identical. Equal values may be shown once.

By Inhibition is commonly meant the relative decrease from the control value, in per cent.

For the compound `CCC(=O)O[C@H]1CC[C@H]2[C@@H]3CCC4=CC(=O)CC[C@]4(C)[C@H]3CC[C@]12C.CCC12CCC3=C(C)C(=O)CCC3C1CCC2O`, the Weight with Cricetinae gen. sp. [1] is recorded as 35.2 mg; with Cricetinae gen. sp. [2] it was 137 mg; in the assay with Cricetinae gen. sp. [3] it was 31.9 mg.

With `CCC12CCC3=C(C)C(=O)CCC3C1CCC2O` (stereo unspecified), the Inhibition in the assay with Rattus norvegicus [4] amounted to 10%. The “Inhibition of increase in weight” value with Rattus norvegicus [5] amounted to 50%.

Consider `CC1=C2CCC3(C)C(O)CCC3C2CCC1=O` (stereo unspecified), for which, in the assay with Rattus norvegicus [4], the Inhibition is 27%. Besides, in the assay with Rattus norvegicus [5], the “Inhibition of increase in weight” value is 54%.

For the compound `CCC1=C2CCC3(C)C(OC(C)=O)CCC3C2CCC1=O` (stereo unspecified), the Inhibition in the assay on Rattus norvegicus [4] and with Rattus norvegicus [6] was 50% throughout.

For the compound `CC(=O)O[C@]1(C(C)=O)CC[C@H]2[C@@H]3C=C(Cl)C4=CC(=O)[C@@H]5C[C@@H]5[C@]4(C)[C@H]3CC[C@@]21C` [CYPROTERONE ACETATE], the figures for the Inhibition in the assay with Rattus norvegicus [7] and in the assay on Rattus norvegicus [8] were 90% and 73%, respectively.

Regarding `CCC(=O)O[C@H]1CC[C@H]2[C@@H]3CCC4=CC(=O)CC[C@]4(C)[C@H]3CC[C@]12C.CCC1=C2CCC3(C)C(O)CCC3C2CCC1=O`, the values for the Weight with Cricetinae gen. sp. [1], in the assay with Cricetinae gen. sp. [2] and in the assay with Cricetinae gen. sp. [3] were 34.8 mg, 134 mg and 27.8 mg, respectively.

With `CCC1=C2CCC3(C)C(O)CCC3C2CCC1=O` (stereo in doubt; 5c), the Inhibition with Rattus norvegicus [4] was found to be 59%. In addition, the “Inhibition of increase in weight” value in the assay on Rattus norvegicus [5] is recorded as 73%.

Take `CCC(=O)O[C@H]1CC[C@H]2[C@@H]3CCC4=CC(=O)CC[C@]4(C)[C@H]3CC[C@]12C` [TESTOSTERONE PROPIONATE]: the Weight is 37.6 mg and 49.4 mg with Cricetinae gen. sp. [1]; 165 mg and 171 mg with Cricetinae gen. sp. [9]; 37.6 mg and 48.5 mg in the assay on Cricetinae gen. sp. [10].

On to `CC1=C2C=CC3(C)C(O)CCC3C2CCC1=O` (stereo unspecified), for which the Inhibition in the assay with Rattus norvegicus [4] was 25%. Also, the “Inhibition of increase in weight” value in the assay with Rattus norvegicus [5] amounted to 45%.

`CC1(C)C(=O)CCC2C1CCC1(C)C(O)CCC21` (stereo unspecified): the Inhibition with Rattus norvegicus [4] was found to be 49%. In the assay on Rattus norvegicus [5], the “Inhibition of increase in weight” value was 63%.

As for `CCC(=O)O[C@H]1CC[C@H]2[C@@H]3CCC4=CC(=O)CC[C@]4(C)[C@H]3CC[C@]12C.CCC1=C2CCC3(C)C(OC(C)=O)CCC3C2CCC1=O`, the Weight is 108 mg in the assay with Cricetinae gen. sp. [11]; 31.7 mg and 33 mg in the assay with Cricetinae gen. sp. [1]; 125 mg with Cricetinae gen. sp. [12]; 31.1 mg in the assay on Cricetinae gen. sp. [13]; 22.8 mg in the assay on Cricetinae gen. sp. [14]; 143 mg in the assay with Cricetinae gen. sp. [2]. The Weight in the assay on Cricetinae gen. sp. [15] was 145 mg; with Cricetinae gen. sp. [16] it was 111 mg; in the assay on Cricetinae gen. sp. [3] it was 16.8 mg; in the assay on Cricetinae gen. sp. [17] it was 46.2 mg and 42.9 mg and 46.8 mg; in the assay on Cricetinae gen. sp. [18] it was 38.9 mg; in the assay with Cricetinae gen. sp. [19], 24.8 mg.

In the case of `CC1(C)C(=O)CCC2C1CCC1(C)C(O)CCC21.CCC(=O)O[C@H]1CC[C@H]2[C@@H]3CCC4=CC(=O)CC[C@]4(C)[C@H]3CC[C@]12C`, the figures for the Weight in the assay with Cricetinae gen. sp. [1], in the assay on Cricetinae gen. sp. [2] and with Cricetinae gen. sp. [3] were 36.7 mg, 135 mg and 28.4 mg, respectively.

Consider `CC1=C2CCC3(C)C(O)CCC3C2CCC1=O.CCC(=O)O[C@H]1CC[C@H]2[C@@H]3CCC4=CC(=O)CC[C@]4(C)[C@H]3CC[C@]12C`, for which the Weight is recorded as 37.3 mg with Cricetinae gen. sp. [1], 144 mg in the assay with Cricetinae gen. sp. [2] and 36.8 mg with Cricetinae gen. sp. [3].
